ChEMBL document CHEMBL3526142, “Biotransformation of a novel antimitotic agent, I-387, by mouse, rat, dog, monkey, and human liver microsomes and in vivo pharmacokinetics in mice” (Drug Metab Dispos, 2011)

Experiments:
[1] = Antitumor activity against human PC3 cells xenografted in nu/nu mouse assessed as decrease in tumor growth at 10 mg/kg, ip 2 days per week for weeks; format: functional; conditions: PC-3, ip, 48 h, route intraperitoneal
[2] = Tmax in ICR mouse at 5 mg/kg, po by LC-MS/MS analysis; format: ADME, organism-based; design: dose 5 mg/kg, route oral; conditions: in vivo
Procedure, shortened: (§1)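 Male ICR mice (5–6 weeks, 20–25 g) dosed by gavage in 10% DMSO in PEG300. Three to four mice per time point were euthanized under isoflurane and blood taken from the posterior vena cava. Plasma was acetonitrile-precipitated and analysed by LC-MS/MS (MRM m/z 388.2→192). Tmax read by visual inspection. F = (AUC_oral × dose_iv)/(AUC_iv × dose_oral), with AUC_inf by trapezoidal rule; n = 3/dose group.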

[3] = Oral bioavailability in ICR mouse at 15 mg/kg via gavage after 30 mins by LC-MS/MS analysis; format: ADME, organism-based; conditions: in vivo; procedure, shortened: as §1
[4] = Tmax in ICR mouse at 1 mg/kg, po by LC-MS/MS analysis; format: ADME, organism-based; design: dose 1 mg/kg, route oral; conditions: in vivo; procedure, shortened: as §1
[5] = Drug metabolism in mouse liver microsomes assessed as (3-(1H-indol-2-yl)phenyl)(3,4,5-trimethoxyphenyl)methanol formation at 0.5 uM after 2 hrs by LC-MS/MS analysis in presence of 3 mM NADPH; format: ADME
Procedure, shortened: (§2)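 Pooled liver microsomes (1 mg/ml protein) incubated with 0.5 µM substrate and 3 mM NADPH in 65 mM potassium phosphate, pH 7.4, 1% methanol, at 37°C for 2 h. Stopped with ice-cold acetonitrile containing internal standard, centrifuged. Supernatant analysed by LC-MS/MS on a C18 column, 15-min gradient, with product ion scans for metabolite identification.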

[6] = Oral bioavailability in ICR mouse at 5 mg/kg via gavage after 30 mins by LC-MS/MS analysis; format: ADME, organism-based; conditions: in vivo; procedure, shortened: as §1
[7] = Cmax in ICR mouse at 1 mg/kg, po via gavage by LC-MS/MS analysis; format: ADME, organism-based; design: dose 1 mg/kg, route oral; conditions: in vivo
Procedure, shortened: (§3)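 Male ICR mice (5–6 weeks, 20–25 g), single doses of 1, 5 or 15 mg/kg in 10% DMSO/PEG300, given iv by tail vein, ip, or orally by gavage. Three to four mice per time point, euthanized under isoflurane, blood drawn from posterior vena cava. Plasma protein precipitated with acetonitrile containing internal standard, then LC-MS/MS (MRM m/z 388.2→192). Noncompartmental analysis of mean concentration-time data, AUCinf by trapezoidal rule with extrapolation, CL = dose/AUCinf, Cmax read from the curve. F = (AUCnon-iv × dose iv)/(AUCiv × dose non-iv). n = 3 per dose group.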

[8] = Cmax in ICR mouse at 15 mg/kg, ip by LC-MS/MS analysis; format: ADME, organism-based; design: dose 15 mg/kg, route intraperitoneal; conditions: in vivo; procedure, shortened: as §3
[9] = Mean residence time (infinity) in ICR mouse at 1 mg/kg, iv by LC-MS/MS analysis; format: ADME, organism-based; design: dose 1 mg/kg, route intravenous; conditions: in vivo; procedure, shortened: as §3
[10] = Cmax in ICR mouse at 1 mg/kg, iv by LC-MS/MS analysis; format: ADME, organism-based; design: dose 1 mg/kg, route intravenous; conditions: in vivo; procedure, shortened: as §3
[11] = Mean residence time (infinity) in ICR mouse at 5 mg/kg, ip by LC-MS/MS analysis; format: ADME, organism-based; design: dose 5 mg/kg, route intraperitoneal; conditions: in vivo; procedure, shortened: as §3
[12] = Tmax in ICR mouse at 15 mg/kg, po by LC-MS/MS analysis; format: ADME, organism-based; design: dose 15 mg/kg, route oral; conditions: in vivo; procedure, shortened: as §1
Liver = experiment: Drug level in mouse liver microsomes assessed as compound retention time treated with 0.5 uM I-387 after 2 hrs by LC-MS/MS analysis; format: ADME; procedure, shortened: as §2
[13] = Terminal half life in ICR mouse at 1 mg/kg, po via gavage by LC-MS/MS analysis; format: ADME, organism-based; design: dose 1 mg/kg, route oral; conditions: in vivo, read-out: beta t1/2 (converted)
Procedure, shortened: (§4)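 Male ICR mice (20–25 g) given the compound intraperitoneally or by gavage in 10% DMSO/PEG300. Three to four mice were sacrificed per time point and plasma collected from the vena cava. Plasma was precipitated with acetonitrile containing internal standard and analysed by LC-MS/MS. Noncompartmental analysis of mean concentration-time data: terminal t1/2 = ln2/λz; Tmax by inspection; n = 3/dose group.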

[14] = Metabolic stability in dog liver microsomes assessed as half life during phase 1 and 2 at 0.5 uM by LC-MS/MS analysis in presence of 3 mM NADPH and […] UDPGA; format: ADME, Canis lupus familiaris; conditions: read-out: alphat1/2
[15] = Bioavailability in ICR mouse at 1 mg/kg, ip by LC-MS/MS analysis; format: ADME, organism-based; conditions: in vivo; procedure, shortened: as §3
[16] = Volume of distribution at steady state in ICR mouse at 1 mg/kg, iv by LC-MS/MS analysis; format: ADME, organism-based; design: dose 1 mg/kg, route intravenous; conditions: in vivo, read-out: Vdss
Procedure, shortened: (§5)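 Tail-vein injection in male ICR mice (5–6 weeks), vehicle 10% DMSO in PEG300. Serial terminal sampling of 3–4 mice per time point, with posterior vena cava blood. Plasma was acetonitrile-precipitated and measured by LC-MS/MS. Noncompartmental analysis of mean data: t1/2 = ln2/λz, CL = dose/AUC_inf, Vd_ss = CL × MRT_inf; n = 3/dose group.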

[17] = Metabolic stability in mouse liver microsomes assessed as half life during phase 1 at 0.5 uM by LC-MS/MS analysis in presence of 3 mM NADPH and absence of UDPGA; format: ADME; conditions: read-out: alphat1/2
Procedure, shortened: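 Pooled liver microsomes at 1 mg/ml protein with 3 mM NADPH, 0.5 μM substrate in 65 mM potassium phosphate pH 7.4, 1% methanol, 37°C. Incubations stopped at 10, 20, 30, 60 and 90 min with ice-cold acetonitrile plus internal standard, then LC-MS/MS of parent remaining relative to time 0. Half-life from a two-parameter single exponential decay fit; n = 2 to 3.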

[18] = Metabolic stability in human liver microsomes assessed as half life during phase 1 and 2 at 0.5 uM by LC-MS/MS analysis in presence of 3 mM NADPH and 5 mM UDPGA; conditions: read-out: alphat1/2
[19] = Mean residence time (infinity) in ICR mouse at 5 mg/kg, po via gavage by LC-MS/MS analysis; format: ADME, organism-based; design: dose 5 mg/kg, route oral; conditions: in vivo; procedure, shortened: as §3
[20] = Terminal half life in ICR mouse at 15 mg/kg, iv by LC-MS/MS analysis; format: ADME, organism-based; design: dose 15 mg/kg, route intravenous; conditions: in vivo, read-out: beta t1/2 (converted); procedure, shortened: as §5
[21] = Cmax in ICR mouse at 5 mg/kg, po via gavage by LC-MS/MS analysis; format: ADME, organism-based; design: dose 5 mg/kg, route oral; conditions: in vivo; procedure, shortened: as §3
[22] = AUC (infinity) in ICR mouse at 5 mg/kg, iv by LC-MS/MS analysis; format: ADME, organism-based; design: time infinity, dose 5 mg/kg, route intravenous; conditions: plasma; procedure, shortened: as §3
[23] = Mean residence time (infinity) in ICR mouse at 5 mg/kg, iv by LC-MS/MS analysis; format: ADME, organism-based; design: dose 5 mg/kg, route intravenous; conditions: in vivo; procedure, shortened: as §3
[24] = Tmax in ICR mouse at 5 mg/kg, ip by LC-MS/MS analysis; format: ADME, organism-based; design: dose 5 mg/kg, route intraperitoneal; conditions: in vivo; procedure, shortened: as §4
Liver microsome [25] = experiment: Drug metabolism in rat liver microsomes assessed as (3-(1H-indol-2-yl)phenyl)(3,4,5-trimethoxyphenyl)methanol formation at 0.5 uM after 2 hrs by LC-MS/MS analysis in presence of 3 mM NADPH; format: ADME; procedure, shortened: as §2
[26] = Volume of distribution at steady state in ICR mouse at 15 mg/kg, iv by LC-MS/MS analysis; format: ADME, organism-based; design: dose 15 mg/kg, route intravenous; conditions: in vivo, read-out: Vdss; procedure, shortened: as §5
[27] = Oral bioavailability in ICR mouse at 1 mg/kg via gavage after 30 mins by LC-MS/MS analysis; format: ADME, organism-based; conditions: in vivo; procedure, shortened: as §1
Liver microsome [28] = experiment: Drug metabolism in human liver microsomes assessed as (3-(1H-indol-2-yl)phenyl)(3,4,5-trimethoxyphenyl)methanol formation at 0.5 uM after 2 hrs by LC-MS/MS analysis in presence of 3 mM NADPH; format: ADME; procedure, shortened: as §2

**Q.** What does the source list for `COc1cc(C(=O)c2cccc(-c3cc4ccccc4[nH]3)c2)cc(OC)c1OC`?
**A.** inhibition in vivo at 10 mg/kg [1]: 68%; Tmax [2]: 30 min; bioavailability [3]: 8%; Tmax [4]: 30 min; Drug metabolism [5]: metabolite_detected; bioavailability [6]: 13%; Cmax [7]: 30 ng/mL; Cmax [8]: 4290 ng/mL; MRT inf [9]: 180 min; Cmax [10]: 550 ng/mL; MRT inf [11]: 330 min; Tmax [12]: 30 min; Retention_time (Liver): 11.3 min; half-life [13]: 522 min; half-life at 0.5 µM [14]: 33 min; bioavailability [15]: 65%; Vd [16]: 5.3 L/kg; half-life at 0.5 µM [17]: 37 min; half-life at 0.5 µM [18]: 30 min; MRT inf [19]: 534 min; half-life [20]: 534 min; Cmax [21]: 100 ng/mL; AUC(0-inf) [22]: 3950 ng·h/mL; MRT inf [23]: 198 min; Tmax [24]: 5 min; Drug metabolism (Liver microsome [25]): metabolite_detected; Vd [26]: 9.8 L/kg; bioavailability [27]: 24%; Drug metabolism (Liver microsome [28]): metabolite_detected
